The source of these data is ChEMBL document CHEMBL1144528, “Synthesis of 8-thiabicyclo[3.2.1]octanes and their binding affinity for the dopamine and serotonin transporters” (Bioorg Med Chem, 2007).

Bounds are passed on as bounds.

Assay [1] addresses Transporter (Macaca mulatta, UniProt Q7JHP9). In words: Displacement of [3H]WIN-35428 from DAT in rhesus monkey caudate-putamen. In kind it is tissue-based. In a few lines:
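Rhesus or cynomolgus caudate-putamen membranes (4 mg original wet weight/mL) in 50 mM Tris·HCl pH 7.4, 100 mM NaCl. Incubated 2 h at 0-4 °C with 0.3 nM [3H]WIN35,428 and a range of drug concentrations. Filtered on 0.1% BSA-soaked glass fibre filters and scintillation counted. Nonspecific binding defined with 30 μM (-)-cocaine. IC50 is the mean of ≥2 experiments in different brains, each in triplicate.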

Assay [2] concerns the target Sodium-dependent serotonin transporter (Macaca mulatta, UniProt Q9MYX0). In words: Displacement of [3H]citalopram from SERT in rhesus monkey caudate-putamen. In kind it is tissue-based. In a few lines:
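Caudate-putamen membranes from rhesus or cynomolgus monkey (4 mg original wet weight/mL) in 50 mM Tris·HCl pH 7.4 with 100 mM NaCl. Incubated with 1 nM [3H]citalopram and a range of test drug concentrations for 2 h at 0-4 °C. Filtered over glass fibre filters pre-soaked in 0.1% polyethyleneimine, then scintillation counted. IC50 is the mean of ≥2 independent experiments in different brains, each in triplicate.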
(In general: Displacement assays read how much labelled ligand stays bound in the presence of the test substance.)

For assay [3], the species on record is Macaca mulatta. In words: Selectivity for rhesus monkey DAT over rhesus monkey SERT. In short, it runs like this: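 Ratio of SERT IC50 ([3H]citalopram binding) to DAT IC50 ([3H]WIN35,428 binding), both measured in monkey caudate-putamen membranes.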

Chain of Transporter (Q7JHP9 whole entry): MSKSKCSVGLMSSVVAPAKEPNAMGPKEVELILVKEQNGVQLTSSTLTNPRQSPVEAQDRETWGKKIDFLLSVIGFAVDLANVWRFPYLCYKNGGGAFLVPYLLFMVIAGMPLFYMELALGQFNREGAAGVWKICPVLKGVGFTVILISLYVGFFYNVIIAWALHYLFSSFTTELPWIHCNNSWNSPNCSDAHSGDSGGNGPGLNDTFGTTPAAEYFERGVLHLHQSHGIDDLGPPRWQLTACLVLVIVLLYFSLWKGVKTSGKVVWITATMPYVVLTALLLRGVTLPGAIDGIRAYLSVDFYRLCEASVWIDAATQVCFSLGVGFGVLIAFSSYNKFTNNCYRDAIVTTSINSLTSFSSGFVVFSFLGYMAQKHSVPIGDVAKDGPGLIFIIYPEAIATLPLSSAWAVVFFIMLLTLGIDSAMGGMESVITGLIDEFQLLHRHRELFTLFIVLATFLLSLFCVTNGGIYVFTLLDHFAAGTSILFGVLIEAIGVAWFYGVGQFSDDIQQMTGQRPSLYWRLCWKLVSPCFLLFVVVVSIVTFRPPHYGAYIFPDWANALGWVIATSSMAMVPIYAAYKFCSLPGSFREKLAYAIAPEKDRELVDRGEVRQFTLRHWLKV
Chain of Sodium-dependent serotonin transporter (Q9MYX0 whole entry): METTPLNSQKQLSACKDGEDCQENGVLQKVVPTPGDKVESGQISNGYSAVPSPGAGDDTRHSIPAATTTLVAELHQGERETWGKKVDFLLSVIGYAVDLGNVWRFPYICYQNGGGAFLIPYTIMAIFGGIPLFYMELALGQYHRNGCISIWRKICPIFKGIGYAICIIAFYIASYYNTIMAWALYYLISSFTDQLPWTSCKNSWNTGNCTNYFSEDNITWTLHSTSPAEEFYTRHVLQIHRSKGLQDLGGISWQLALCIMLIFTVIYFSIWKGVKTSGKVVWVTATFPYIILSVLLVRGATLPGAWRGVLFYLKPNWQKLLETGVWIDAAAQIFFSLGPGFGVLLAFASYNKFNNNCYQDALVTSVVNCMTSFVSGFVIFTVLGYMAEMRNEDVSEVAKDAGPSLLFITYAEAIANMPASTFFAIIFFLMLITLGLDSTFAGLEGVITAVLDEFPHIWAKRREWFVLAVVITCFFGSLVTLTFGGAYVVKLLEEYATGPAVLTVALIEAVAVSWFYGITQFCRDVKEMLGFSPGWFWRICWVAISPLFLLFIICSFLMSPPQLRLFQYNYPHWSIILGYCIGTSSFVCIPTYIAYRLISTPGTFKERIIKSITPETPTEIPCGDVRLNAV

A word on the IC50: it is the point on the concentration scale where inhibition reaches its midpoint. As to `COC(=O)[C@@H]1C2CCC(C2)C[C@H]1c1ccc(Cl)c(Cl)c1` (stereo partly specified), the figures for the IC50 in assay [1] and in assay [2] were 13 nM and 166 nM, respectively. The Ratio IC50 in assay [3] turned out to be 13.

As for `COC(=O)C1=C(c2ccc(Cl)c(Cl)c2)CC2CC[C@H]1S2`, the IC50 came out at 2.5 nM in assay [1] and 2600 nM in assay [2]. Also, in assay [3], the Ratio IC50 was 1040.

`COC(=O)[C@@H]1[C@H]2CCC(C[C@H]1c1ccc(Cl)c(Cl)c1)S2`: the results for the half-inhibitory concentration (IC50) in assay [1] and in assay [2] were 4.9 nM and 39 nM, respectively. In assay [3], the Ratio IC50 amounted to 8.

`COC(=O)[C@@H]1C2CCC(C[C@H]1c1ccc(Cl)c(Cl)c1)[S+]2[O-]` (stereo partly specified): the IC50 in assay [1] was 7.8 nM; in assay [2], greater than 3000 nM. The Ratio IC50 in assay [3] was greater than 346.

For the molecule `COC(=O)C1=C(c2ccc(F)cc2)CC2CCC1S2` (stereo unspecified), the values for the half-maximal inhibitory concentration (IC50) in assay [1] and in assay [2] were 220 nM and greater than 30000 nM, respectively. Besides, the Ratio IC50 in assay [3] is greater than 127.

Take `COC(=O)C1=C(c2ccc(Br)cc2)CC2CCC1S2` (stereo unspecified): the IC50 was 9.1 nM in assay [1] and greater than 25000 nM in assay [2]. Further, the Ratio IC50 in assay [3] was greater than 2750.

`COC(=O)[C@@H]1C2CCC(C[C@H]1c1ccccc1)S2` (stereo partly specified): the figures for the 50% inhibitory concentration (IC50) in assay [1] and in assay [2] were 140 nM and greater than 8000 nM, respectively. Besides, the Ratio IC50 in assay [3] was greater than 57.

As to `COC(=O)C1=C(c2ccc(Cl)c(Cl)c2)CC2CCC1O2` (stereo unspecified), the IC50 in assay [1] turned out to be 10 nM; in assay [2], 6000 nM. For the same molecule, the Ratio IC50 in assay [3] was 600.

Consider `COC(=O)[C@@H]1[C@@H]2CCC(C[C@H]1c1ccc(Cl)c(Cl)c1)S2`, for which the half-maximal inhibitory concentration (IC50) in assay [1] worked out at 10 nM; in assay [2], 139 nM. Besides, in assay [3], the Ratio IC50 worked out at 14.

On to `COC(=O)C1=C(c2ccc3ccccc3c2)CC2CCC1S2` (stereo unspecified), for which the IC50 in assay [1] was 8 nM; in assay [2] it was greater than 1000 nM. The Ratio IC50 in assay [3] is greater than 163.

As for `COC(=O)[C@@H]1C2CCC(C[C@@H]1c1ccc(Cl)c(Cl)c1)S2` (stereo partly specified), the IC50 in assay [1] is 5.7 nM; in assay [2], 8 nM. The Ratio IC50 in assay [3] is 1.5.

Turning to `COC(=O)C1=C(c2ccc(Cl)c(F)c2)CC2CCC1S2` (stereo unspecified), the half-inhibitory concentration (IC50) in assay [1] is 10 nM; in assay [2] it was greater than 50000 nM. The Ratio IC50 in assay [3] was greater than 5000.

Turning to `COC(=O)C1=C(c2ccc(Cl)c(Cl)c2)CC2CC[C@@H]1S2`, the results for the concentration for half-maximal inhibition (IC50) in assay [1] and in assay [2] were 5 nM and 4000 nM, respectively. Moreover, the Ratio IC50 in assay [3] stood at 800.

With `COC(=O)[C@@H]1C2CCC(C[C@H]1c1ccc(F)c(Cl)c1)S2` (stereo partly specified), the IC50 in assay [1] stood at 7.1 nM; in assay [2], 480 nM. Further, the Ratio IC50 in assay [3] was 68.

As to `COC(=O)C1=C(c2ccc(F)c(Cl)c2)CC2CCC1S2` (stereo unspecified), the IC50 in assay [1] is 7.6 nM; in assay [2] it was greater than 6000 nM. Also, the Ratio IC50 in assay [3] was greater than 789.

`COC(=O)[C@H]1[C@@H](c2ccc(Cl)c(Cl)c2)CC2CC[C@H]1N2C`: the figures for the IC50 in assay [1] and in assay [2] were 1.1 nM and 2.5 nM, respectively. For the same molecule, the Ratio IC50 in assay [3] is 2.2.

`COC(=O)[C@@H]1C2CCC(C2)C[C@@H]1c1ccc(Cl)c(Cl)c1` (stereo partly specified): the results for the half-inhibitory concentration (IC50) in assay [1] and in assay [2] were 9.6 nM and 33 nM, respectively. The Ratio IC50 in assay [3] came out at 3.4.

In the case of `COC(=O)[C@@H]1C2CCC(C[C@H]1c1ccc(F)c(F)c1)S2` (stereo partly specified), the results for the IC50 in assay [1] and in assay [2] were 11.3 nM and 1000 nM, respectively. Moreover, the Ratio IC50 in assay [3] was determined as 88.

As to `COC(=O)[C@@H]1[C@H]2[C@H](O)CC(C[C@@H]1c1ccc(Cl)c(Cl)c1)N2C`, the IC50 in assay [1] was 0.3 nM; in assay [2], 15 nM. In addition, the Ratio IC50 in assay [3] came out at 50.

Regarding `COC(=O)[C@@H]1[C@@H]2CCC(C[C@@H]1c1ccc(Cl)c(Cl)c1)S2`, the IC50 in assay [1] came to 22 nM; in assay [2] it was 90 nM. Besides, the Ratio IC50 in assay [3] came out at 4.

As to `COC(=O)[C@@H]1[C@@H]2[C@H](O)CC(C[C@H]1c1ccc(Cl)c(Cl)c1)N2C`, the IC50 was 482 nM in assay [1] and 5300 nM in assay [2]. Besides, the Ratio IC50 in assay [3] is 11.

Turning to `COC(=O)[C@@H]1[C@@H]2CCC(C[C@H]1c1ccc(Cl)c(Cl)c1)O2`, the IC50 in assay [1] was determined as 56 nM; in assay [2], 2860 nM. For the same molecule, the Ratio IC50 in assay [3] worked out at 51.

In the case of `COC(=O)C1=C(c2ccc(Cl)c(Cl)c2)CC2CCC1C2` (stereo unspecified), the results for the IC50 in assay [1] and in assay [2] were 7.1 nM and 5160 nM, respectively. The Ratio IC50 in assay [3] was determined as 727.

For the molecule `COC(=O)[C@@H]1C2CCC(C[C@H]1c1ccccc1)[S+]2[O-]` (stereo partly specified), the IC50 in assay [1] came out at 1000 nM; in assay [2], 100000 nM. For the same molecule, the Ratio IC50 in assay [3] was determined as 100.

`COC(=O)[C@@H]1[C@@H]2[C@H](O)CC(C[C@@H]1c1ccc(Cl)c(Cl)c1)N2C`: the IC50 in assay [1] turned out to be 2690 nM; in assay [2] it was 139 nM. Moreover, the Ratio IC50 in assay [3] was found to be 0.05.

With `COC(=O)[C@H]1[C@@H](c2ccc(Cl)c(Cl)c2)CC2CC[C@H]1O2`, the IC50 in assay [1] came out at 3.3 nM; in assay [2] it was 4.7 nM. In addition, the Ratio IC50 in assay [3] came out at 1.4.

Take `COC(=O)[C@@H]1C2CCC(C[C@@H]1c1ccc(Cl)c(Cl)c1)O2` (stereo partly specified): the concentration for half-maximal inhibition (IC50) worked out at 3.3 nM in assay [1] and 6.5 nM in assay [2]. Also, the Ratio IC50 in assay [3] worked out at 2.
